Experimental findings from ChEMBL document CHEMBL2331350, “Conjugation to 4-aminoquinoline improves the anti-trypanosomal activity of Deferiprone-type iron chelators” (Bioorg Med Chem, 2013) are described below.

The structures appear in SMILES notation. The source made the active and inactive calls. No cut-off for these calls is given here.

In series [1] the test system is Leishmania infantum. Kind of series: Antileishmanial activity against Leishmania infantum MHOM/BR/1972/LD promastigotes after 48 hrs by MTT assay. Format: functional.
Series [2] is described as follows: Cytotoxicity against human K562 cells. It is filed as cell-based.
The nature of series [3]: Cytotoxicity against human HL60 cells by alamar blue assay. It is filed as cell-based, HL-60. In a few lines: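 HL-60 cells in RPMI 1640 with 2 mM L-glutamine and 16.7% FBS at 37 °C, 5% CO2, seeded at 10⁵ cells/mL. Viability with Alamar Blue read as in the T. brucei assay (570 nm, reference 630 nm); GI50.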
For a further series, the system named is Plasmodium falciparum. Description: Antimalarial activity against Plasmodium falciparum ITG2G1. It is filed as functional.
For series [4], the system named is Trypanosoma brucei. Description: Antitrypanosomal activity against Trypanosoma brucei TC211 after 24 hrs by alamar blue assay. Format: functional. Conditions: TC211, 24 h. In a few lines:
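Bloodstream T. brucei TC211 in Baltz medium with 16.7% heat-inactivated FBS, seeded at 10⁴ cells/mL with compounds in DMSO (final 0.5%; DMSO-only controls). Alamar Blue added after 24 h, then 48 h incubation; absorbance 570 nm, reference 630 nm. Melarsoprol positive control; GI50 with 95% CI.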

Series [5] is described as follows: Iron cheating activity assessed as pFe3+ value at pH 7.45 by spectrophotometry. It is filed as functional. In a few lines: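 Automated spectrophotometric titration at 25 °C, 0.1 M KCl, pH 2–12 in 0.1-unit steps, 5 min equilibration for stability constants, 50 mm cuvette; […], total iron 1 mM; data fitted with pHab; pFe³⁺ defined at 10⁻⁶ M metal and 10⁻⁵ M ligand.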

For series [6], the system named is Trypanosoma brucei. Description: Iron cheating activity in Trypanosoma brucei bloodstream forms assessed as increase in fluorescein-labeled transferrin at 25 uM in presence of 16.7% heat inactivated FBS after 24 hrs by flow cytometry relative to untreated control. Format: functional. In a few lines:
(§1)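 Bloodstream T. brucei (5 × 10⁵/mL) exposed 24 h in Baltz medium/16.7% heat-inactivated FBS to 50 µM chelator, 25 µM DFO or DMSO control. Washed cells then given 50 µg/mL fluorescein-transferrin in Baltz/2% BSA for 2 h, washed, fixed in 2% formaldehyde/0.05% glutaraldehyde, analysed by flow cytometry.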

Series [7] deals with Trypanosoma brucei. Kind of series: Antitrypanosomal activity against Trypanosoma brucei TC211 after 24 hrs by alamar blue assay relative to Deferiprone. Format: functional.
A short description of series [8]: Selectivity index, ratio of GI50 for human HL60 cells to GI50 for Leishmania infantum MHOM/BR/1972/LD promastigotes. Format: toxicity, cell-based, HL-60. The conditions noted are these: read-out: RatioGI50.
The subject of series [9] is Trypanosoma cruzi. Kind of series: Antitrypanosomal activity against Trypanosoma cruzi trypomastigotes after 24 hrs by MTT assay relative to Chloroquine. Format: functional.
The nature of series [10]: Selectivity index, ratio of GI50 for human K562 cells to GI50 for Plasmodium falciparum ITG2G1. The conditions noted are these: read-out: RatioGI50. It is filed as toxicity, cell-based.
Series [11] concerns Leishmania infantum. Description: Antileishmanial activity against Leishmania infantum MHOM/BR/1972/LD intracellular amastigotes at 60 uM after 120 hrs by light microscopy.
Series [12] has as its system Trypanosoma brucei. Description: Antitrypanosomal activity against Trypanosoma brucei TC211 after 24 hrs by alamar blue assay relative to Chloroquine. It is filed as functional.
For series [13], the system named is Trypanosoma cruzi. Kind of series: Antitrypanosomal activity against Trypanosoma cruzi trypomastigotes after 24 hrs by MTT assay. It is filed as functional. In a few lines:
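T. cruzi trypomastigotes counted by hemocytometer, seeded at 1 × 10⁶ per well; compounds up to 100 µM for 24 h at 37 °C, 5% CO2. Viability from MTT conversion to formazan. Benznidazole positive control; GI50 with 95% CI.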

Series [14] concerns Trypanosoma cruzi. Description: Antitrypanosomal activity against Trypanosoma cruzi trypomastigotes after 24 hrs by MTT assay relative to Deferiprone. It is filed as functional.
A short description of series [15]: Selectivity index, ratio of GI50 for human HL60 cells to GI50 for Trypanosoma cruzi trypomastigotes. The conditions noted are these: read-out: RatioGI50. It is filed as toxicity, cell-based, HL-60.
Series [16] in a line: Selectivity index, ratio of GI50 for human HL60 cells to GI50 for Trypanosoma brucei TC211. Conditions: read-out: RatioGI50. It is filed as toxicity, cell-based, HL-60.
The nature of series [17]: Lipophilicity, log P of the compound. Conditions: octanol/water. Format: physicochemical.
Series [18] deals with Trypanosoma brucei. Kind of series: Antitrypanosomal activity against Trypanosoma brucei TC211 after 24 hrs in presence of FeCl3 by alamar blue assay. It is filed as functional, organism-based.
Series [19] deals with Trypanosoma brucei. Kind of series: Iron cheating activity in Trypanosoma brucei bloodstream forms assessed as increase in fluorescein-labeled transferrin at 50 uM in presence of 16.7% heat inactivated FBS after 24 hrs by flow cytometry relative to untreated control. It is filed as functional. In a few lines: as §1

Regarding `CC(=O)N(O)CCCCCNC(=O)CCC(=O)N(O)CCCCCNC(=O)CCC(=O)N(O)CCCCCN` [DEFEROXAMINE], the concentration for 50% growth inhibition (GI50) in the series with Leishmania infantum [1] was determined as 150 µM; in series [2], 33.1 µM; in [3], 18.4 µM; in the series with Plasmodium falciparum, 28 µM; in the series with Trypanosoma brucei [4], 2.9 µM. Further, in [5], the Activity worked out at 26.6. In addition, in the series on Trypanosoma brucei [6], the “fold change (FC)” value worked out at 2.

Turning to `Cc1c(O)c(=O)ccn1CCCCNc1ccnc2cc(Cl)ccc12`, the Ratio in the series with Trypanosoma brucei [7] is >25; in the series on Trypanosoma cruzi [9], 4; in the series with Trypanosoma brucei [12], 4; in the series with Trypanosoma cruzi [14] it was >15. For the same compound, the selectivity ratio was 2 in series [8], 16 in [10], 8 in series [15] and 13 in series [16]. The GI50 is 27.1 µM with Leishmania infantum [1]; 38.2 µM in [2]; 6.5 µM in the series on Trypanosoma cruzi [13]; 50.3 µM in series [3]; 2.4 µM in the series on Plasmodium falciparum; 3.8 µM in the series on Trypanosoma brucei [4]. The result in the series on Leishmania infantum [11] was inactive. Besides, the logP in series [17] is 1.4.

As to `Cc1cc(NC(=O)CCCn2ccc(=O)c(O)c2C)c2ccccc2n1`, the GI50 in series [2] came to 128 µM; with Plasmodium falciparum, 6 µM. Further, in series [10], the selectivity ratio came out at 21. Further, in series [17], the lipophilicity (logP) turned out to be 1.28.

For the compound `Cc1c(O)c(=O)ccn1CCNc1ccnc2cc(Cl)ccc12`, the 50% growth inhibitory concentration (GI50) is 182 µM in series [2] and 7 µM in the series on Plasmodium falciparum. The selectivity ratio in [10] came out at 26. The same compound yielded a logP in series [17] of 1.08.

As to `Cc1c(O)c(=O)ccn1CCCCNc1ccnc2ccccc12`, the 50% growth inhibitory concentration (GI50) is > 100 µM in the series on Leishmania infantum [1]; 27.1 µM in series [2]; > 100 µM in the series on Trypanosoma cruzi [13]; > 100 µM in series [3]; 1.6 µM in the series on Plasmodium falciparum; 7.6 µM in the series with Trypanosoma brucei [4]. For the same compound, the selectivity ratio in series [10] is 17; in series [16], > 13. Moreover, in the series with Trypanosoma brucei [18], the result was inactive. The lipophilicity (logP) in [17] amounted to 1.25. The “fold change (FC)” value in the series with Trypanosoma brucei [19] came to 1.6.

In turn, `C[C@@H]1[C@H](O)[C@@H](C)/C=C/C=C/C=C/C=C/C=C/C=C/C=C/[C@H](O[C@@H]2O[C@H](C)[C@@H](O)[C@H](N)[C@@H]2O)C[C@@H]2O[C@](O)(C[C@@H](O)C[C@@H](O)[C@H](O)CC[C@@H](O)C[C@@H](O)CC(=O)O[C@H]1C)C[C@H](O)[C@H]2C(=O)O` [AMPHOTERICIN B] showed a GI50 with Leishmania infantum [1] of 0.17 µM.

In the series with Trypanosoma cruzi [13], `O=C(Cn1ccnc1[N+](=O)[O-])NCc1ccccc1` [BENZNIDAZOLE] gave a GI50 of 441 µM.

Regarding `Cc1c(O)c(=O)ccn1C` [DEFERIPRONE], the GI50 in the series with Leishmania infantum [1] was > 100 µM; with Trypanosoma cruzi [13] it was > 100 µM; in series [3] it was > 100 µM; in the series with Plasmodium falciparum, 67 µM; with Trypanosoma brucei [4], > 100 µM. Besides, the Activity in series [5] is 19.3.

With `CCN(CC)CCCC(C)Nc1ccnc2cc(Cl)ccc12` (configuration not stated) [CHLOROQUINE], the GI50 with Leishmania infantum [1] came to 3.7 µM; in the series with Trypanosoma cruzi [13] it was 22.2 µM; with Trypanosoma brucei [4], 15.6 µM.

In turn, `Nc1nc(N)nc(Nc2ccc([As]3SCC(CO)S3)cc2)n1` (configuration not stated) [MELARSOPROL] gave a concentration for 50% growth inhibition (GI50) in the series on Trypanosoma brucei [4] of 0.0038 µM.

As for `Cc1c(O)c(=O)ccn1CCN`, the GI50 is > 100 µM with Leishmania infantum [1], > 100 µM in the series with Trypanosoma cruzi [13], 111 µM in series [3] and > 100 µM in the series with Trypanosoma brucei [4].

On to `CCCCCCCCCCn1ccc(=O)c(O)c1C`, for which the values for the selectivity ratio in [8], in series [15] and in [16] were 9, 8 and 5, respectively. Besides, the GI50 stood at 0.7 µM in the series on Leishmania infantum [1], 0.8 µM in the series on Trypanosoma cruzi [13], 6.3 µM in series [3] and 1.4 µM in the series on Trypanosoma brucei [4].

For the compound `NCCCCNc1ccnc2cc(Cl)ccc12`, the GI50 is 42.4 µM with Leishmania infantum [1], 46.3 µM in the series on Trypanosoma cruzi [13], > 100 µM in [3] and 15.8 µM with Trypanosoma brucei [4].

In the case of `CCCCCCCCn1ccc(=O)c(O)c1C`, the selectivity ratio in series [8] is 4; in series [15], 4; in series [16] it was 3. Besides, the GI50 came to 3.2 µM in the series with Leishmania infantum [1], 3 µM with Trypanosoma cruzi [13], 11.2 µM in series [3] and 3.6 µM in the series on Trypanosoma brucei [4].

As for `Cc1cc(NCCCCn2ccc(=O)c(O)c2C)c2ccccc2n1`, the 50% growth inhibitory concentration (GI50) in [2] amounted to 204 µM; in the series with Plasmodium falciparum, 9 µM. Also, the selectivity ratio in [10] amounted to 23. In addition, in [5], the Activity came out at 21.1. Further, the logP in [17] was -0.48.

Take `Cc1c(O)c(=O)ccn1CCCNc1ccnc2cc(Cl)ccc12`: the logP in series [17] was 1.32.
